Each block holds one compound with its values, some of them ahead of it. The source made the active and inactive calls. The calls are words filed in the database; no cut-off is given here.
Columns and labels:
Fusobacterium nucleatum [1] = test: Inhibition of Fusobacterium nucleatum ATCC 25586 AI-2 assessed as decrease in biofilm formation at 0.02 to 0.2 uM
Fusobacterium nucleatum [2] = test: Inhibition of Fusobacterium nucleatum AI-2-mediated biofilm formation of Tannerella forsythia ATCC 43037 assessed as biofilm biomass at 2 uM incubated for 48 hrs under anaerobic condition by confocal laser scanning microscopic method (reference value: 4.05 um'3/um'2)
[3] = Effect on host cell immune response in human gingival fibroblasts assessed as upregulation of IL-6 mRNA expression at 2 uM after 24 hrs by RT-PCR method; type: ADME
Summary of the method: (§1)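 THP-1 cells (1 × 10^6 cells/well) or HGFs (2 × 10^5 cells/well) in 6-well plates were incubated 24 h at 37 °C with or without compound, with LPS as comparator. Total RNA (1 µg) was reverse-transcribed, and IL-6 and IL-8 mRNA were quantified by SYBR Green real-time PCR (40 cycles of 95 °C for 15 s and 60 °C for 1 min). Runs were done three times in triplicate.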

Fusobacterium nucleatum [4] = test: Inhibition of Fusobacterium nucleatum AI-2-mediated biofilm formation of Porphyromonas gingivalis ATCC 33277 assessed as biofilm average depth at 2 uM incubated for 48 hrs under anaerobic condition by confocal laser scanning microscopic method (reference value: 4.87 um)
Fusobacterium nucleatum [5] = test: Inhibition of Fusobacterium nucleatum AI-2-mediated biofilm formation of Fusobacterium nucleatum ATCC 25586 assessed as biofilm biomass at 2 uM incubated for 48 hrs under anaerobic condition by confocal laser scanning microscopic method (reference value: 2.99 um'3/um'2)
THP-1 [6] = test: Cytotoxicity against human THP1 cells assessed as effect on cell viability at 2 uM incubated for 24 hrs by CCK8 assay; type: cell-based; conditions: thp-1, 24 h
Summary of the method: (§2)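 Cells in 96-well plates were exposed to compound for 24 h, with viability read by CCK-8 against a non-treated control. THP-1 (RPMI 1640, 10% FBS) was seeded at 1 × 10^5 cells/well and treated directly. HGFs (DMEM, 10% FBS) at 2 × 10^4 and HOK-16B (keratinocyte basal medium) at 5 × 10^4 cells/well were treated after reaching 85% confluence. Runs were done three times in triplicate.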

Fusobacterium nucleatum [7] = test: Inhibition of Fusobacterium nucleatum AI-2-mediated biofilm formation of Tannerella forsythia ATCC 43037 assessed as biofilm average depth at 2 uM incubated for 48 hrs under anaerobic condition by confocal laser scanning microscopic method (reference value: 5.29 um)
Fusobacterium nucleatum [8] = test: Inhibition of Fusobacterium nucleatum AI-2-mediated biofilm formation of Tannerella forsythia ATCC 43037 assessed as biofilm formation at 2 uM incubated for 48 hrs under anaerobic condition by crystal violet staining-based assay (reference value: 100%); parameters: scale not given: the % may be the effect or the level left
Summary of the method: (§3)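 Crystal-violet biofilm assay on glass slips in 24-well plates with 10% (v/v) F. nucleatum AI-2 and compound at 0.002–2 mM. Inocula were F. nucleatum 2 × 10^7, P. gingivalis 2 × 10^8 and T. forsythia 2 × 10^8 bacteria/mL, held 48 h anaerobically (10% H2, 10% CO2, 80% N2). Slips were washed three times with PBS, stained with 1% crystal violet for 10 min, destained with acetone–alcohol (20:80) and read at A595.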

[9] = Cytotoxicity against human HOK16B assessed as effect on cell viability at 2 uM incubated for 24 hrs by CCK8 assay; summary of the method: as §2
Fusobacterium nucleatum [10] = test: Inhibition of Fusobacterium nucleatum AI-2-mediated biofilm formation of Porphyromonas gingivalis ATCC 33277 assessed as biofilm formation at 2 uM incubated for 48 hrs under anaerobic condition by crystal violet staining-based assay (reference value: 100%); parameters: scale not given: the % may be the effect or the level left; summary of the method: as §3
[11] = Cytotoxicity against human gingival fibroblasts assessed as effect on cell viability at 2 uM incubated for 24 hrs by CCK8 assay; summary of the method: as §2
THP-1 [12] = test: Effect on host cell immune response in human THP1 cells assessed as upregulation of IL-6 mRNA expression at 2 uM after 24 hrs by RT-PCR method; type: ADME, cell-based; conditions: thp-1, 24 h; summary of the method: as §1
Fusobacterium nucleatum [13] = test: Inhibition of Fusobacterium nucleatum AI-2-mediated biofilm formation of Fusobacterium nucleatum ATCC 25586 assessed as biofilm average depth at 2 uM incubated for 48 hrs under anaerobic condition by confocal laser scanning microscopic method (reference value: 5.37 um)
Fusobacterium nucleatum [14] = test: Inhibition of Fusobacterium nucleatum AI-2-mediated biofilm formation of Porphyromonas gingivalis ATCC 33277 assessed as biofilm biomass at 2 uM incubated for 48 hrs under anaerobic condition by confocal laser scanning microscopic method (reference value: 3.73 um'3/um'2)
Porphyromonas gingivalis = test: Inhibition of Porphyromonas gingivalis ATCC 33277 planktonic growth at […] incubated for 48 hrs under anaerobic condition by spectrophotometric method; type: organism-based
Summary of the method: (§4)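 F. nucleatum, P. gingivalis or T. forsythia were grown planktonically for 48 h at 37 °C under anaerobic conditions with compound at 2 mM. Growth was monitored by absorbance at 600 nm.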

THP-1 [15] = test: Effect on host cell immune response in human THP1 cells assessed as upregulation of IL-8 mRNA expression at 2 uM after 24 hrs by RT-PCR method; type: ADME, cell-based; conditions: thp-1, 24 h; summary of the method: as §1
Fusobacterium nucleatum [16] = test: Inhibition of Fusobacterium nucleatum ATCC 25586 planktonic growth at […] incubated for 48 hrs under anaerobic condition by spectrophotometric method; type: organism-based; summary of the method: as §4
[17] = Effect on host cell immune response in human gingival fibroblasts assessed as upregulation of IL-8 mRNA expression at 2 uM after 24 hrs by RT-PCR method; type: ADME; summary of the method: as §1
Tannerella forsythia = test: Inhibition of Tannerella forsythia ATCC 43037 planktonic growth at […] incubated for 48 hrs under anaerobic condition by spectrophotometric method; type: organism-based; summary of the method: as §4
Vibrio harveyi = test: Effect on Vibrio harveyi BB170 planktonic growth at 2 incubated for 9 hrs under aerobic condition by spectrophotometric method; parameters: concentration or dose not given beside the values; conditions: in vitro
Fusobacterium nucleatum [18] = test: Inhibition of Fusobacterium nucleatum AI-2-mediated biofilm formation of Fusobacterium nucleatum ATCC 25586 assessed as biofilm formation at 2 uM incubated for 48 hrs under anaerobic condition by crystal violet staining-based assay (reference value: 100%); parameters: scale not given: the % may be the effect or the level left; summary of the method: as §3
Fusobacterium nucleatum [19] = test: Inhibition of Fusobacterium nucleatum ATCC 25586 AI-2 assessed as decrease in biofilm formation at 0.2 to 2 uM

SMILES: Cc1ccc2c(c1)C(=C(Br)Br)OC2=O
Activity (Fusobacterium nucleatum [2]): 0.59 um3/um2
Activity [3]: Non-Toxic
Activity (Fusobacterium nucleatum [4]): 2.05 µm
Activity (Fusobacterium nucleatum [5]): 0.38 um3/um2
Activity (THP-1 [6]): Non-Toxic
Activity (Fusobacterium nucleatum [7]): 1.94 µm
Activity (Fusobacterium nucleatum [8]): 33.5%
Activity [9]: Non-Toxic
Activity (Fusobacterium nucleatum [10]): 34.7%
Activity [11]: Non-Toxic
Activity (THP-1 [12]): Non-Toxic
Activity (Fusobacterium nucleatum [13]): 1.87 µm
Activity (Fusobacterium nucleatum [14]): 0.29 um3/um2
growth inhibition (GI) (Porphyromonas gingivalis): Non-Toxic
Activity (THP-1 [15]): Non-Toxic
inhibition (Fusobacterium nucleatum [1]): Active
growth inhibition (GI) (Fusobacterium nucleatum [16]): Non-Toxic
Activity [17]: Non-Toxic
growth inhibition (GI) (Tannerella forsythia): Non-Toxic
Activity (Vibrio harveyi): Non-Toxic
Activity (Fusobacterium nucleatum [18]): 32.1%

SMILES: O=C1OC(=C(Br)Br)C2CCCCC12 (stereo unspecified)
inhibition (Fusobacterium nucleatum [1]): inactive

SMILES: O=C1C=C(Br)/C(=C/Br)O1
Activity (Fusobacterium nucleatum [2]): 0.77 um3/um2
Activity (Fusobacterium nucleatum [4]): 2.05 µm
Activity (Fusobacterium nucleatum [5]): 0.42 um3/um2
Activity (Fusobacterium nucleatum [7]): 2.18 µm
Activity (Fusobacterium nucleatum [8]): 47.4%
Activity (Fusobacterium nucleatum [10]): 39.2%
Activity (THP-1 [12]): Toxic
Activity (Fusobacterium nucleatum [13]): 2.02 µm
Activity (Fusobacterium nucleatum [14]): 0.3 um3/um2
Activity (THP-1 [15]): Toxic
inhibition (Fusobacterium nucleatum [1]): Active
Activity [17]: Toxic
Activity (Vibrio harveyi): Toxic
Activity (Fusobacterium nucleatum [18]): 55.6%

SMILES: O=C1OC(=C(Br)Br)C2=C1CCC2
inhibition (Fusobacterium nucleatum [1]): inactive

SMILES: CCCOc1cccc2c1C(=O)OC2=C(Br)Br
inhibition (Fusobacterium nucleatum [1]): inactive

SMILES: O=C1OC(=C(Br)Br)c2ccccc21
inhibition (Fusobacterium nucleatum [19]): Active
inhibition (Fusobacterium nucleatum [1]): inactive

SMILES: Cc1cccc2c1C(=O)OC2=C(Br)Br
Activity (Fusobacterium nucleatum [2]): 0.88 um3/um2
Activity [3]: Non-Toxic
Activity (Fusobacterium nucleatum [4]): 1.97 µm
Activity (Fusobacterium nucleatum [5]): 0.32 um3/um2
Activity (THP-1 [6]): Non-Toxic
Activity (Fusobacterium nucleatum [7]): 2.41 µm
Activity (Fusobacterium nucleatum [8]): 53.5%
Activity [9]: Non-Toxic
Activity (Fusobacterium nucleatum [10]): 29.3%
Activity [11]: Non-Toxic
Activity (THP-1 [12]): Non-Toxic
Activity (Fusobacterium nucleatum [13]): 1.72 µm
Activity (Fusobacterium nucleatum [14]): 0.27 um3/um2
growth inhibition (GI) (Porphyromonas gingivalis): Non-Toxic
Activity (THP-1 [15]): Non-Toxic
inhibition (Fusobacterium nucleatum [1]): Active
growth inhibition (GI) (Fusobacterium nucleatum [16]): Non-Toxic
Activity [17]: Non-Toxic
growth inhibition (GI) (Tannerella forsythia): Non-Toxic
Activity (Vibrio harveyi): Non-Toxic
Activity (Fusobacterium nucleatum [18]): 33.2%

SMILES: CCCCCOc1cccc2c1C(=O)OC2=C(Br)Br
inhibition (Fusobacterium nucleatum [1]): inactive

The next lines start with results.

inhibition (Fusobacterium nucleatum [1]): inactive
SMILES: CCCOc1ccc2c(c1)C(=C(Br)Br)OC2=O

inhibition (Fusobacterium nucleatum [1]): inactive
SMILES: CCOc1ccc2c(c1)C(=C(Br)Br)OC2=O

inhibition (Fusobacterium nucleatum [1]): inactive
SMILES: CCCCCOc1ccc2c(c1)C(=C(Br)Br)OC2=O

inhibition (Fusobacterium nucleatum [1]): inactive
SMILES: CCOc1cccc2c1C(=O)OC2=C(Br)Br

Activity (Fusobacterium nucleatum [2]): 0.93 um3/um2
Activity (Fusobacterium nucleatum [4]): 2.05 µm
Activity (Fusobacterium nucleatum [5]): 0.39 um3/um2
Activity (Fusobacterium nucleatum [7]): 2.27 µm
Activity (Fusobacterium nucleatum [8]): 57.8%
Activity (Fusobacterium nucleatum [10]): 48.4%
inhibition (Fusobacterium nucleatum [19]): Active
Activity (Fusobacterium nucleatum [13]): 1.82 µm
Activity (Fusobacterium nucleatum [14]): 0.31 um3/um2
inhibition (Fusobacterium nucleatum [1]): Active
Activity (Fusobacterium nucleatum [18]): 38.8%
SMILES: O=C1OC(=C(Br)Br)C2CCCC12 (stereo unspecified)
Activity [3]: Non-Toxic
Activity (THP-1 [6]): Non-Toxic
Activity [9]: Non-Toxic
Activity [11]: Non-Toxic
Activity (THP-1 [12]): Non-Toxic
growth inhibition (GI) (Porphyromonas gingivalis): Non-Toxic
Activity (THP-1 [15]): Non-Toxic
growth inhibition (GI) (Fusobacterium nucleatum [16]): Non-Toxic
Activity [17]: Non-Toxic
growth inhibition (GI) (Tannerella forsythia): Non-Toxic
Activity (Vibrio harveyi): Non-Toxic

inhibition (Fusobacterium nucleatum [1]): inactive
SMILES: CCCCOc1ccc2c(c1)C(=C(Br)Br)OC2=O

inhibition (Fusobacterium nucleatum [1]): inactive
SMILES: O=C1OC(=C(Br)Br)C2=C1CCCC2

inhibition (Fusobacterium nucleatum [1]): inactive
SMILES: CCCCOc1cccc2c1C(=O)OC2=C(Br)Br

Reference: ChEMBL document CHEMBL4138116, “New bicyclic brominated furanones as potent autoinducer-2 quorum-sensing inhibitors against bacterial biofilm formation” (Eur J Med Chem, 2017)
